This is one part of a sample in which hits are shown more often than they occur.
KDM4C inh – inhibitors of human demethylase GASC-1 KDM4C | Q9H3R0 | GST-KDM4C 2-372, H3K9me3 peptide, LANCE TR-FRET | inhibition, % at 12.5 µM | 96,000 tested, 0.15% active;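 active = mean replicate inhibition above about 25%, with at least 55% of replicates also reaching it, limit read from the data, passing the limit was not always enough; inconclusive = only one of those two conditions met; inactive = neither condition met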
Target sequence (Q9H3R0 2-372 limits assumed): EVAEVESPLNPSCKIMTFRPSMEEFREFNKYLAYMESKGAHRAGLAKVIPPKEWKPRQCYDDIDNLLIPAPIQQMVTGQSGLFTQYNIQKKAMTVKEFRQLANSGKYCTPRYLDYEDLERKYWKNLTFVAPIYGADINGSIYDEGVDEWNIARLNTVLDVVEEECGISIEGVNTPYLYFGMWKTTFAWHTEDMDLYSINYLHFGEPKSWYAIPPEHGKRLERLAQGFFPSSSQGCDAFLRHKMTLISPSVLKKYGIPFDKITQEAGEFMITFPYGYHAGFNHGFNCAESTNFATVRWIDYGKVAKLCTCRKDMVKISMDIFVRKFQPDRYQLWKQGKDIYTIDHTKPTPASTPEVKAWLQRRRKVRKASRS
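System – N-terminal GST-fused human GASC-1 (KDM4C) fragment, residues 2-372 · Input – enzyme final amount 10 nM · Technique – LANCE TR-FRET, Eu antibody, ULight-streptavidin, EDTA, ex 340 nm, em 618/671 nm · Medium – HEPES buffer, pH 7.5, plus ascorbate · Incubation – enzyme reaction 30 min, then detection 60 min, both room temperature · Reagent – H3K9me3 peptide with Fe(II)/2OG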
T cruzi growth-1 – blocks T. cruzi growth in NIH3T3 culture | T. cruzi beta-gal in NIH3T3, GalScreen luminescence, 90 h | inhibition, % at 8.34 µM | 77,000 tested, 5.9% active;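 active = mean inhibition above about 93%, with at least 55% of replicates each passing it, limit read from the data, passing the limit was not always enough; inconclusive = only one of those two conditions holds; inactive = neither condition holds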
IDH1 R132H inh – blocks human IDH1 R132H reductase activity. 70,000 tested, 0.18% active. diaphorase/resazurin fluorescence, 60 min. inhibition, % at 10 µM. AID 624101; in the data active = inhibition above about 34%; inconclusive = no clear call, values can overlap the other calls; inactive = below about 11%;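 note: 0% = DMSO and 100% = no enzyme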
T cruzi growth-2 – inhibitors of T. cruzi proliferation; shares compounds with T cruzi growth-1; T. cruzi beta-gal in NIH3T3, GalScreen luminescence, 90 h; inhibition, % at 8.35 µM; 5,600 tested, 72% active;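 active = mean replicate inhibition above about 95% and at least 55% of replicates individually reaching it, limit read from the data; inconclusive = only one of the two criteria is met; inactive = neither criterion is met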
T cruzi growth-3 – Trypanosoma cruzi proliferation inhibition | shares compounds with T cruzi growth-1 | T. cruzi beta-gal in NIH3T3, GalScreen luminescence, 90 h | inhibition, % at 2.09 µM | 5,600 tested, 21% active;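 active = mean inhibition above about 95%, with at least 55% of replicates also reaching it, limit read from the data; inconclusive = meets just one of the two conditions; inactive = meets neither condition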;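 note: plate controls were neutral control median for no effect and positive control median for full effect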
3T3 cytotox – kills mouse NIH/3T3 fibroblasts; shares compounds with T cruzi growth-1; NIH/3T3 viability, CellTiter-Glo ATP luminescence, 90 h; cytotoxicity (signal decrease), % at 8.35 µM; 5,600 tested, 14% active; AID 651742;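 active = mean signal decrease across replicates above about 35% based on untreated-well scatter, with enough replicates individually passing, limit read from the data; inconclusive = no rule stated though some were filed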;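 note: 0% = median of neutral control wells and 100% = median of positive control wells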
NIH3T3 tox 2 – kills mouse NIH/3T3 fibroblasts; shares compounds with T cruzi growth-1; 5,600 tested, 56% active; NIH/3T3 viability, CellTiter-Glo ATP luminescence, 90 h; inhibition, % at 24.9 µM;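 active = mean loss of cell viability signal at or above a set limit, and enough replicates individually reaching it; inconclusive = meets only the mean limit or only the replicate share; inactive = meets neither condition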;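 note: 0% = median of neutral control wells and 100% = median of positive control wells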
Starred values were filed as active, the others as inactive; ? = inconclusive; . = no result given.

SMILES	KDM4C inh	T cruzi growth-1	IDH1 R132H inh	T cruzi growth-2	T cruzi growth-3	3T3 cytotox	NIH3T3 tox 2
CC(C)NC(=O)N(C)C[C@H]1Oc2cc(-c3ccncc3)ccc2S(=O)(=O)N([C@@H](C)CO)C[C@@H]1C	1	110*	2	85	38	-16	13
COCC#Cc1ccc([C@H]2[C@@H](CO)N3CCCCN(C(=O)NC4CCCC4)C[C@H]23)cc1	1	76	.	.	.	.	.
C[C@@H]1CCCCO[C@@H](CN(C)S(C)(=O)=O)[C@H](C)CN([C@@H](C)CO)C(=O)c2cc(NS(=O)(=O)c3ccc(Cl)cc3)ccc2O1	0	50	.	.	.	.	.
COc1ccc(CN(C)C[C@@H]2Oc3ccc(NS(=O)(=O)c4ccc(C)cc4)cc3CC(=O)N([C@H](C)CO)C[C@H]2C)cc1	-4	110*	0	114*	106*	6	1
N#Cc1ccc(-c2ccc([C@H]3[C@H](CO)N4CCCCN(S(=O)(=O)c5ccccc5)C[C@@H]34)cc2)cc1	-1	116*	.	108*	55	51*	88*
C[C@H]1CN([C@@H](C)CO)S(=O)(=O)c2ccc(-c3ccncc3)cc2O[C@@H]1CN(C)C(=O)C1CCC1	3	86	2	.	.	.	.
Cc1ccc(S(=O)(=O)N(C)C[C@H]2OCCCC[C@@H](C)Oc3ccc(NS(=O)(=O)c4ccc(Cl)cc4)cc3C(=O)N([C@@H](C)CO)C[C@H]2C)cc1	-3	?	-1	103*	116*	-34	-16
CN1c2ccc(-c3ccc(F)cc3)cc2[C@@H]2[C@@H](CCN2C(=O)c2ccccn2)[C@H]1CO	2	35	.	.	.	.	.
COc1ccccc1C#Cc1ccc([C@H]2[C@H]3CN(C(=O)C4CCC4)CCCCN3[C@H]2CO)cc1	-1	76	.	.	.	.	.
COc1ccc(CN(C)C[C@H]2OCCCC[C@@H](C)Oc3ccc(NC(=O)Nc4ccc5c(c4)OCO5)cc3C(=O)N([C@H](C)CO)C[C@H]2C)cc1	0	106*	.	106*	83	1	64*
CCC(=O)N1[C@@H]2CN(C(=O)c3ccccc3F)c3ccccc3[C@@H]2[C@@H]1CO	0	15	.	.	.	.	.
C[C@@H]1CN([C@@H](C)CO)C(=O)c2cccc(N(C)C)c2O[C@@H]1CN(C)Cc1ccc(C(=O)Nc2ccccc2N)cc1	.	113*	.	104*	42	31	73*
C[C@H](CO)N1C[C@H](C)[C@H](CN(C)C(=O)CCCN(C)C)OCCCC[C@H](C)Oc2ccc(NC(=O)Cc3ccccc3)cc2C1=O	1	48	3	.	.	.	.
C/C=C/c1ccc2c(c1)O[C@@H](CN(C)C(=O)C1CCC1)[C@@H](C)CN([C@H](C)CO)S2(=O)=O	1	56	.	.	.	.	.
C[C@@H]1CN([C@H](C)CO)C(=O)c2cc(NC(=O)Nc3ccc(F)cc3)ccc2O[C@H]1CN(C)Cc1ccc(Oc2ccccc2)cc1	0	-23	.	.	.	.	.
O=C(C[C@H]1CC[C@H](NC(=O)Nc2ccc(F)cc2)[C@@H](CO)O1)NCc1cccc(F)c1	-3	.	0	.	.	.	.
C[C@@H]1CCCCO[C@H](CN(C)CC2CCCCC2)[C@@H](C)CN([C@H](C)CO)C(=O)c2cc(NS(=O)(=O)c3cccs3)ccc2O1	9	52	2	.	.	.	.
CC(C)NC(=O)N1CCCCN2[C@H](C1)[C@@H](c1ccc(C#CC3CC3)cc1)[C@@H]2CO	4	74	.	.	.	.	.
CNC[C@H]1Oc2c(NC(=O)Nc3ccc4c(c3)OCO4)cccc2C(=O)N([C@H](C)CO)C[C@H]1C	0	-29	.	.	.	.	.
O=S(=O)(c1ccccc1F)N1CCCCN2[C@H](C1)[C@H](c1ccc(-c3cccnc3)cc1)[C@@H]2CO	0	100*	.	98*	19	16	12
CO[C@@H](CN(C)S(=O)(=O)c1ccc(Cl)cc1)[C@H](C)CN([C@@H](C)CO)S(=O)(=O)c1cccc(Cl)c1	7	84	-1	.	.	.	.
COc1ccc(CN(C)C[C@@H]2OCCCC[C@H](C)Oc3ccc(NC(=O)Nc4ccc5c(c4)OCO5)cc3C(=O)N([C@H](C)CO)C[C@H]2C)cc1	-1	52	1	.	.	.	.
CO[C@@H]1CN(C)C(=O)c2cc(NS(=O)(=O)c3ccccc3Cl)ccc2OC[C@H](C)NC[C@@H]1C	1	-19	0	.	.	.	.
OC[C@H]1[C@H](c2ccc(-c3ccccc3F)cc2)[C@@H]2CN(Cc3cncnc3)CCCCN12	-1	108*	.	108*	87	4	36*
CC(C)C#Cc1ccc2c(c1)O[C@H](CN(C)S(C)(=O)=O)[C@@H](C)CN([C@H](C)CO)S2(=O)=O	0	34	-4	.	.	.	.
SMILES	KDM4C inh	T cruzi growth-1	IDH1 R132H inh	T cruzi growth-2	T cruzi growth-3	3T3 cytotox	NIH3T3 tox 2
CCN(CC(=O)O)S(=O)(=O)c1ccc2ccccc2c1	.	.	0	.	.	.	.
CCCN1[C@@H]2c3ccc(-c4cccc(F)c4)c(=O)n3C[C@H]1[C@H](CO)[C@H]2C(=O)NCC1CC1	-2	-60	.	.	.	.	.
C[C@@H]1CN([C@H](C)CO)C(=O)c2cccc(NC(=O)NC3CCCCC3)c2O[C@@H]1CN(C)Cc1ccc(-c2ccccc2)cc1	-1	115*	.	101*	67	6	?
CCCC(=O)Nc1ccc2c(c1)OC[C@@H](C)N(Cc1ccccn1)C[C@@H](C)[C@@H](OC)CN(C)C2=O	0	-27	0	.	.	.	.
COc1ccccc1CNC(=O)C[C@H]1CC[C@@H]2[C@H](COC[C@@H](O)CN2Cc2ccccc2)O1	0	.	.	.	.	.	.
O=C(C[C@@H]1CC[C@H](NS(=O)(=O)c2cccc(F)c2)[C@H](CO)O1)NCc1ccc2c(c1)OCO2	-1	2	0	.	.	.	.
COc1ccccc1NC(=O)N1CCCCN2[C@@H](CO)[C@H](c3ccc(C#Cc4ccccc4)cc3)[C@@H]2C1	-3	112*	.	92	108*	118*	104*
N#C[C@@H]1[C@H](c2ccc(C#Cc3ccccc3F)cc2)[C@H](CO)N1C(=O)C1CCC1	0	94	.	.	.	.	.
C[C@@H]1CCCCO[C@@H](CN(C)Cc2ccc(C(=O)O)cc2)[C@@H](C)CN([C@@H](C)CO)C(=O)c2cc(NC(=O)Cc3ccccc3)ccc2O1	1	39	0	.	.	.	.

Source: PubChem BioAssay
